Laboratory results published in ChEMBL document CHEMBL1926530, “Novel pyrazolo[1,5-a]pyridines as p110α-selective PI3 kinase inhibitors: Exploring the benzenesulfonohydrazide SAR” (Bioorg Med Chem, 2012).
Values after ≈ are worked out from the molar mass of the structure shown.

Legend:
[1] = target: T1, Phosphatidylinositol 4,5-bisphosphate 3-kinase catalytic subunit delta isoform (Homo sapiens, UniProt O00329); test: Inhibition of recombinant PI3K p110delta using L-alpha-phosphatidylinositol as substrate and [gamma33P]ATP after 60 mins by thin layer chromatographic technique
T1 sequence (O00329 whole entry): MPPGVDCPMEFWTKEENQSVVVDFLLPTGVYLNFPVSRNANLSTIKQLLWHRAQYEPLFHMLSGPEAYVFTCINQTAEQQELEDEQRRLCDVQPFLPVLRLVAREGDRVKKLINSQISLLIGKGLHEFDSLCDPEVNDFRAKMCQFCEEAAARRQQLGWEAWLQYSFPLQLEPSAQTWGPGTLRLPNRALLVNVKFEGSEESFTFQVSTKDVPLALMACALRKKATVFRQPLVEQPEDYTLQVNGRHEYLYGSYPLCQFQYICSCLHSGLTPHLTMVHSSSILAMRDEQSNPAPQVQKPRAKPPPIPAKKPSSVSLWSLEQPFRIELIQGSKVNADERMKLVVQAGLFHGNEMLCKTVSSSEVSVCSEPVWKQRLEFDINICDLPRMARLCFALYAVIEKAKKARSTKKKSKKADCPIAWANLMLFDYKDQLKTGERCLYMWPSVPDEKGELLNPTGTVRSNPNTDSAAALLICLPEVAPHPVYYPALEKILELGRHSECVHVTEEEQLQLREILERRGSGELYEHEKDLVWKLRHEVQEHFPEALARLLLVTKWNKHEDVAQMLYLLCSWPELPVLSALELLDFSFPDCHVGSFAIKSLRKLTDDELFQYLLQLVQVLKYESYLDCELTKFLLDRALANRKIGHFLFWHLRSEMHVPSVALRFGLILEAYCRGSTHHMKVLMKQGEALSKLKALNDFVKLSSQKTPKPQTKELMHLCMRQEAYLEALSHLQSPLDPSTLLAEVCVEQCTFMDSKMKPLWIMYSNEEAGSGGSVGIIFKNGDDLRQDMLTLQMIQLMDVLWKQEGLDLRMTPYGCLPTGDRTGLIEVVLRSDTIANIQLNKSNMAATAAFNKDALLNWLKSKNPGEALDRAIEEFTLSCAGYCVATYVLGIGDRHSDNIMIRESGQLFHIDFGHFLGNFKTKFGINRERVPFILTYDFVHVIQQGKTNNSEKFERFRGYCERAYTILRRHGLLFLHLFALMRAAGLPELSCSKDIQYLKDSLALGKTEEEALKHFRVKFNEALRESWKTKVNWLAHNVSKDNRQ
How it was run: (§1)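 In-house recombinant enzyme (0.1 µg) with L-α-phosphatidylinositol in 40 mM Tris-HCl pH 7.4, 200 mM NaCl, 1 mM EDTA; DMSO 1% final. Started with 5 mM MgCl₂, 100 µM ATP plus [γ-³³P]ATP; 1 h at room temperature, stopped with 1 M HCl. Lipids extracted, separated by TLC, phosphorimaged. Nine inhibitor concentrations; two experiments, IC50 averaged.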

[2] = Cytotoxicity against human NZB5 cells assessed as inhibition of [3H]thymidine incorporation measured after 5 days; format: functional, cell-based
How it was run: (§2)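 Early-passage lines grown in α-MEM with insulin, transferrin, selenite and 5% FBS. Wells seeded with 1000 cells; inhibitor in dilution steps up to a maximum of 20. Five days under 5% O₂/5% CO₂/90% N₂, ³H-thymidine added for the last 6 h. Duplicates per dose; fit y = y₀ + ae^−bx; IC50 = 50% reduction in incorporation.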

[3] = target: Phosphatidylinositol 4,5-bisphosphate 3-kinase catalytic subunit alpha isoform (Homo sapiens, UniProt P42336); test: Inhibition of recombinant PI3K p110alpha using L-alpha-phosphatidylinositol as substrate and [gamma33P]ATP after 60 mins by thin layer chromatographic technique; how it was run: as §1
[4] = target: Phosphatidylinositol 4,5-bisphosphate 3-kinase catalytic subunit beta isoform (Homo sapiens, UniProt P42338); test: Inhibition of recombinant PI3K p110beta using L-alpha-phosphatidylinositol as substrate and [gamma33P]ATP after 60 mins by thin layer chromatographic technique; how it was run: as §1
[5] = Cytotoxicity against human NZOV9 cells harboring PI3K p110alpha Y1021C mutant assessed as inhibition of [3H]thymidine incorporation measured after 5 days; format: functional, cell-based; how it was run: as §2
[6] = Aqueous solubility of the compound; format: physicochemical; settings: water
How it was run: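 Solid mixed with water to make 2 mM, sonicated 15 min, centrifuged 13000 rpm for 6 min. Clear supernatant diluted 2-fold with water, recentrifuged and injected on HPLC. Peak area compared with a DMSO standard solution of the compound, correcting for dilution and injection volume.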

HCT-116 = test: Antitumor activity against human HCT116 cells xenografted in Rag1 knockout mouse assessed as tumor growth delay at 20 mg/kg, ip QD measured on day 10 relative to untreated control; format: functional; settings: route intraperitoneal
How it was run: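 Male Rag1−/− mice (age-matched, SPF) inoculated s.c. with 5 × 10⁶ HCT-116 cells in PBS. Dosing started at ~150 mm³ tumours: q.d. i.p. in 7.5% DMSO, 42.5% PEG-400, 20% 2-hydroxypropyl-β-cyclodextrin, 30% water; controls received vehicle. Volume = (L × w²) × π/6, measured three times weekly; bodyweight daily. Treatment stopped if mean weight loss >15%; 1-way ANOVA with Holm–Sidak.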

Sequence of Phosphatidylinositol 4,5-bisphosphate 3-kinase catalytic subunit alpha isoform (P42336 whole entry, canonical isoform): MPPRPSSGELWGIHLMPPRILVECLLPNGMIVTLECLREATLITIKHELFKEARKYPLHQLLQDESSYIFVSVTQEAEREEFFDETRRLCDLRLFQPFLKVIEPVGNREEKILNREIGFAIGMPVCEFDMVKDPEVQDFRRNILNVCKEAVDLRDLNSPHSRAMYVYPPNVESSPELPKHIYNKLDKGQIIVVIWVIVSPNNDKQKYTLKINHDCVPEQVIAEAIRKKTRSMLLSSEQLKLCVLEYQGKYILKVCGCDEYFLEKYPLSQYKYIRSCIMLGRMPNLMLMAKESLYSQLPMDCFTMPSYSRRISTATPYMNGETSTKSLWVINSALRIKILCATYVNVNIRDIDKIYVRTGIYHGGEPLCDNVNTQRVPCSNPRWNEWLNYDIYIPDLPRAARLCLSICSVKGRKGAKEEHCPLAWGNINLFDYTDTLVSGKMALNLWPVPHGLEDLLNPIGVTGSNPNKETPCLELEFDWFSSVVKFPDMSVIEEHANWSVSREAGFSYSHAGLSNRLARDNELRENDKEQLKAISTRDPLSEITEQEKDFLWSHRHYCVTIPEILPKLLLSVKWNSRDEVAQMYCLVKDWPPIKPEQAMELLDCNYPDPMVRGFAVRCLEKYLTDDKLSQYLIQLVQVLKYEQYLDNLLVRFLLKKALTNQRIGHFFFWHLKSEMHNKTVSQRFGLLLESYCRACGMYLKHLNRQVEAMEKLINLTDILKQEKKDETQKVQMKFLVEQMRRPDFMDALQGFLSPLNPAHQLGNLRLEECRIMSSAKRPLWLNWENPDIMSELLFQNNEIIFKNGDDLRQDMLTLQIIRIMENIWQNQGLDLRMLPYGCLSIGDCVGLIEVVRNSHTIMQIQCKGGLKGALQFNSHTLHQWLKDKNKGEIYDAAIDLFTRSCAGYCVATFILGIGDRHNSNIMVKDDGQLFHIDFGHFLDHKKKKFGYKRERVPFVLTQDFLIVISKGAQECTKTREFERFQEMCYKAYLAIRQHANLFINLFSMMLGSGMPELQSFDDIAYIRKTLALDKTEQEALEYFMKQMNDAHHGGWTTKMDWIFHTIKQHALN
Sequence of Phosphatidylinositol 4,5-bisphosphate 3-kinase catalytic subunit beta isoform (P42338 whole entry, canonical isoform): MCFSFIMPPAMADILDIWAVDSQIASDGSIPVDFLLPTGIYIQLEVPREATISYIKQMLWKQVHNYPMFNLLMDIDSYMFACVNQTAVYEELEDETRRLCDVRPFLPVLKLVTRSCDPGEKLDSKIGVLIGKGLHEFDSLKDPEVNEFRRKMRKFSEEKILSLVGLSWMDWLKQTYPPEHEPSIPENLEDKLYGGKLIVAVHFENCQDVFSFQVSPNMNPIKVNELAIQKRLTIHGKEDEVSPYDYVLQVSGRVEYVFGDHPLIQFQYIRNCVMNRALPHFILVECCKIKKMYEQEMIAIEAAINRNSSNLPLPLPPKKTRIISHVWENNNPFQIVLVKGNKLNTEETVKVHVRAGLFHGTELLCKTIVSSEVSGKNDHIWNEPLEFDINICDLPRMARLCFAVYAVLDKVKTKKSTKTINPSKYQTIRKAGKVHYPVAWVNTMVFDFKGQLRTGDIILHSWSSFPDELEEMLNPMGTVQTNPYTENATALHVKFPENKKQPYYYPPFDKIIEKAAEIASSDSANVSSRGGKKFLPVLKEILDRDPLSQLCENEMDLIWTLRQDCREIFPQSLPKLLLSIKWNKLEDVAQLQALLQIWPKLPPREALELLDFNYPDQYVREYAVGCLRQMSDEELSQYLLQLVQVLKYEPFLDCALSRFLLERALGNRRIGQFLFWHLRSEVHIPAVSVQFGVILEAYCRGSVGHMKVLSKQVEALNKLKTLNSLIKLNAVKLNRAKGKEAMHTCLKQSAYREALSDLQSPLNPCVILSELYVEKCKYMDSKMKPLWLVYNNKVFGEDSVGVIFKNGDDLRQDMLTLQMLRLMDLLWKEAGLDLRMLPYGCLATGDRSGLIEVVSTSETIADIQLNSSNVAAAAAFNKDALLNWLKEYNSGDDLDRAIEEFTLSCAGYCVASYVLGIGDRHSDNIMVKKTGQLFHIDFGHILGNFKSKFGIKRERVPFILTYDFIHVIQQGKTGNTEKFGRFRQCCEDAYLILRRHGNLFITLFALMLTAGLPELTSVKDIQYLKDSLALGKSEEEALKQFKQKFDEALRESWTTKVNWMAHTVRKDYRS

SMILES | IC50 [1] | IC50 [3] | IC50 [4] | solubility [6] | IC50 [2] | IC50 [5] | Activity (HCT-116)
Cc1ccc([N+](=O)[O-])cc1S(=O)(=O)N(CCN1CCOCC1)/N=C/c1cnn2ccc(C#N)cc12 | 10 nM | 4.5 nM | 230 nM | – | 500 nM | 540 nM | –
CC(=O)Nc1ccc(C)c(S(=O)(=O)N(C)/N=C/c2cnn3ccc(C#N)cc23)c1 | > 1000 nM | > 1000 nM | > 1000 nM | – | > 20000 nM | > 20000 nM | –
Cc1ccc([N+](=O)[O-])cc1S(=O)(=O)N(CCN1CCCCC1)/N=C/c1cnn2ccc(C#N)cc12 | 89 nM | 140 nM | > 1000 nM | – | 1100 nM | 490 nM | –
Cc1ccc([N+](=O)[O-])cc1C(=O)N(C)/N=C/c1cnn2ccc(C#N)cc12 | 8.6 nM | 17 nM | 68 nM | – | > 20000 nM | > 20000 nM | –
Cc1ccc(F)cc1S(=O)(=O)N(C)/N=C/c1cnn2ccc(C#N)cc12 | 310 nM | 55 nM | 550 nM | – | > 20000 nM | 14000 nM | –
Cc1ccc(Br)cc1S(=O)(=O)N(C)/N=C/c1cnn2ccc(C#N)cc12 | 180 nM | 13 nM | 620 nM | – | 700 nM | 570 nM | –
Cc1ccc(NC(=O)C(F)(F)F)cc1S(=O)(=O)N(C)/N=C/c1cnn2ccc(C#N)cc12 | > 1000 nM | > 1000 nM | > 1000 nM | – | 2300 nM | 9100 nM | –
CN(/N=C/c1cnn2ccc(C#N)cc12)C(=O)c1cccc([N+](=O)[O-])c1 | 16 nM | 11 nM | 67 nM | – | 1800 nM | 6000 nM | –
Cc1ccc([N+](=O)[O-])cc1CN(C)/N=C/c1cnn2ccc(C#N)cc12 | 37 nM | 40 nM | 79 nM | – | 1700 nM | 1900 nM | –
CCN(CC)CCN(/N=C/c1cnn2ccc(C#N)cc12)S(=O)(=O)c1cc([N+](=O)[O-])ccc1C | 110 nM | 82 nM | > 1000 nM | – | 3500 nM | 1700 nM | –
Cc1ccc(C#N)cc1S(=O)(=O)N(C)/N=C/c1cnn2ccc(C#N)cc12 | 59 nM | 2.4 nM | 130 nM | – | 280 nM | 210 nM | –
Cc1ccccc1S(=O)(=O)N(C)/N=C/c1cnn2ccc(C#N)cc12 | 2000 nM | 700 nM | > 1000 nM | – | > 20000 nM | 12000 nM | –
COC(=O)c1ccc(C)c(S(=O)(=O)N(C)/N=C/c2cnn3ccc(C#N)cc23)c1 | 400 nM | 990 nM | > 1000 nM | – | 2400 nM | 1900 nM | –
Cc1ccc(C(F)(F)F)cc1S(=O)(=O)N(C)/N=C/c1cnn2ccc(C#N)cc12 | 35 nM | 21 nM | 60 nM | – | 980 nM | 1300 nM | –
Cc1ccc(C(=O)O)cc1S(=O)(=O)N(C)/N=C/c1cnn2ccc(C#N)cc12 | > 1000 nM | > 1000 nM | > 1000 nM | – | > 20000 nM | > 20000 nM | –
Cc1ccc([N+](=O)[O-])cc1S(=O)(=O)N(Cc1ccccc1)/N=C/c1cnn2ccc(C#N)cc12 | 32 nM | 27 nM | > 1000 nM | – | – | 2500 nM | –

Second part, led by results:

IC50 [1] | IC50 [3] | IC50 [4] | solubility [6] | SMILES | IC50 [2] | IC50 [5] | Activity (HCT-116)
100 nM | 14 nM | 340 nM | – | Cc1cccc([N+](=O)[O-])c1S(=O)(=O)N(C)/N=C/c1cnn2ccc(C#N)cc12 | 3700 nM | 7600 nM | –
> 1000 nM | 100 nM | > 1000 nM | – | Cc1ccc(C)c(S(=O)(=O)N(C)/N=C/c2cnn3ccc(C#N)cc23)c1 | 2100 nM | 880 nM | –
> 1000 nM | > 1000 nM | > 1000 nM | – | Cc1ccc(N)cc1S(=O)(=O)N(C)/N=C/c1cnn2ccc(C#N)cc12 | – | – | –
230 nM | 13 nM | 360 nM | – | Cc1ccc(Cl)cc1S(=O)(=O)N(C)/N=C/c1cnn2ccc(C#N)cc12 | 670 nM | 540 nM | –
410 nM | 36 nM | 1200 nM | – | CN(/N=C/c1cnn2ccc(C#N)cc12)S(=O)(=O)c1cccc([N+](=O)[O-])c1 | 380 nM | 690 nM | –
24 nM | 2.2 nM | 44 nM | 0.5 µg/mL (≈ 1.17 µM) | CN(C)c1ccc([N+](=O)[O-])cc1S(=O)(=O)N(C)/N=C/c1cnn2ccc(C#N)cc12 | 40 nM | 100 nM | –
9.3 nM | 0.5 nM | 62 nM | 0.2 µg/mL (≈ 0.485 µM) | CCN(/N=C/c1cnn2ccc(C#N)cc12)S(=O)(=O)c1cc([N+](=O)[O-])ccc1C | 30 nM | 90 nM | –
> 1000 nM | 65 nM | > 1000 nM | – | Cc1cc([N+](=O)[O-])ccc1S(=O)(=O)N(C)/N=C/c1cnn2ccc(C#N)cc12 | > 20000 nM | > 20000 nM | –
> 1000 nM | > 1000 nM | > 1000 nM | – | Cc1c([N+](=O)[O-])cccc1S(=O)(=O)N(C)/N=C/c1cnn2ccc(C#N)cc12 | > 20000 nM | > 20000 nM | –
24 nM | 0.5 nM | 64 nM | – | CN(/N=C/c1cnn2ccc(C#N)cc12)S(=O)(=O)c1cc([N+](=O)[O-])ccc1Cl | 880 nM | 350 nM | –
13 nM | 1.5 nM | 280 nM | – | CCc1ccc([N+](=O)[O-])cc1S(=O)(=O)N(C)/N=C/c1cnn2ccc(C#N)cc12 | 170 nM | 80 nM | –
120 nM | 4.7 nM | 44 nM | – | CN(/N=C/c1cnn2ccc(C#N)cc12)S(=O)(=O)c1cc([N+](=O)[O-])ccc1F | 480 nM | 400 nM | –
39 nM | 1.8 nM | 300 nM | – | CC(C)c1ccc([N+](=O)[O-])cc1S(=O)(=O)N(C)/N=C/c1cnn2ccc(C#N)cc12 | 180 nM | 260 nM | –
180 nM | 77 nM | 490 nM | – | Cc1ccc([N+](=O)[O-])cc1S(=O)(=O)N(CCN(C)C)/N=C/c1cnn2ccc(C#N)cc12 | 360 nM | 390 nM | –
200 nM | 350 nM | 830 nM | – | Cc1ccc(S(C)(=O)=O)cc1S(=O)(=O)N(C)/N=C/c1cnn2ccc(C#N)cc12 | 500 nM | 620 nM | –
– | – | – | 0.1 µg/mL (≈ 0.251 µM) | Cc1ccc([N+](=O)[O-])cc1S(=O)(=O)N(C)/N=C/c1cnn2ccc(C#N)cc12 | – | 1400 nM | 21.2%
22 nM | 0.8 nM | 63 nM | 0.2 µg/mL (≈ 0.483 µM) | COc1ccc([N+](=O)[O-])cc1S(=O)(=O)N(C)/N=C/c1cnn2ccc(C#N)cc12 | 90 nM | 50 nM | –
